The source of these data is ChEMBL document CHEMBL4270636, “5'-Chloro-2,2'-dihydroxychalcone and related flavanoids as treatments for prostate cancer” (Eur J Med Chem, 2018).

pIC50: −log10 of the molar value. The source made the active and inactive calls. The calls are words filed in the database; no cut-off is given here. Some results are limits rather than exact numbers.

The test system of one series is Mus musculus. In words: Toxicity in C.B-17 SCID mouse xenografted with human PC3 cells assessed as body weight loss at 30 mg/kg, ip administered every 4 days. It counts as organism-based. Conditions: in vivo, 96 h. An outline of the steps:
(§1)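 Male C.B-17 scid mice (purchased at 7 weeks) given 2.0×10⁶ PC-3 cells in 50% matrigel subcutaneously on dorsal side at 8 weeks; at ~50 mm³ tumor, randomized into groups of 5, dosing from second day at 30 mg/kg i.p. every 4 days; tumor volume and body weight followed; mean ± SD.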

For series [1], the system named is LNCaP. In words: Antiproliferative activity against human LNCAP cells assessed as reduction in cell growth at 10 uM treated every 2 days for 4 days by hemocytometry. In kind it is functional, cell-based.
In series [2] the test system is PC-3. The series is described as follows: Antiproliferative activity against human PC3 cells assessed as reduction in cell growth treated every 2 days for 4 days by hemocytometry. It counts as functional, cell-based.
For series [3], the target named is T1, Androgen receptor (Homo sapiens) (UniProt P10275).
T1 sequence (whole entry): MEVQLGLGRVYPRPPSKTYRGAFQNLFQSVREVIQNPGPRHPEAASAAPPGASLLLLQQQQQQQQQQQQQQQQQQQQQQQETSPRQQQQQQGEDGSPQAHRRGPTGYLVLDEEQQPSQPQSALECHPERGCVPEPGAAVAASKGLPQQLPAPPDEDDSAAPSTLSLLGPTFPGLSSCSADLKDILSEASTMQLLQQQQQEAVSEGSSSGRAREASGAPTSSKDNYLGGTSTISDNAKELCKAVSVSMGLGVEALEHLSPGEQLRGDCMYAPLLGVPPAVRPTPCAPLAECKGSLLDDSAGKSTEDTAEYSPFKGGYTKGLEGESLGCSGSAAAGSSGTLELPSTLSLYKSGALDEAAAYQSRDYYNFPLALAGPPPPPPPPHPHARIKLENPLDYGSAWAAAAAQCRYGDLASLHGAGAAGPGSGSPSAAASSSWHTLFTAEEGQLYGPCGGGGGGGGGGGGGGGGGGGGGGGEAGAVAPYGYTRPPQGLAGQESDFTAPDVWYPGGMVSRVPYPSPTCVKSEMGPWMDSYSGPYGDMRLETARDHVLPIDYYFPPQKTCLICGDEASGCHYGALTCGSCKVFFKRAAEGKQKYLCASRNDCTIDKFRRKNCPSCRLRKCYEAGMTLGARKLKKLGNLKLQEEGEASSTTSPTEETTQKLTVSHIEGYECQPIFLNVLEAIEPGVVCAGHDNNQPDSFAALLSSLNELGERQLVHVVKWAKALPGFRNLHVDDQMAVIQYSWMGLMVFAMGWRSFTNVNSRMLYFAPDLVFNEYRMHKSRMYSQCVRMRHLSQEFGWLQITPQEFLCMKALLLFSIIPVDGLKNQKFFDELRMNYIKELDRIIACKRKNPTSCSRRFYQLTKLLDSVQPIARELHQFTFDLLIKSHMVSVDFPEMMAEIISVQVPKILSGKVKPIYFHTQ
The series is described as follows: Antagonist activity at AR (unknown origin) expressed in human PC3 cells assessed as reduction in DHT-induced transcriptional activation at 3 to 10 uM after 24 hrs by luciferase reporter gene assay. It counts as cell-based. The method, boiled down: (§2)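 PC-3 cells (AR-negative) co-transfected with wild-type or AR-V7 expression vector plus PSA promoter-luciferase reporter (pGL3PSAp-5.8, 0.5 ug/well); seeded 50,000/well, transfected after 24 h, treated with compounds ± 1 nM DHT for 24 h from 24 h post-transfection; lysed cells read for luciferase activity by luminometer.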

For series [4], the target named is T1, Androgen receptor (Homo sapiens). In words: Antagonist activity at AR in human LNCAP cells assessed as reduction in DHT-induced cell growth at 1 to 3 uM treated for every 2 days for 4 days by hemocytometry. In kind it is cell-based.
The next series deals with T2, Androgen receptor (Homo sapiens, UniProt P10275).
T2 sequence (P10275 whole entry): T1 sequence (whole entry)
The series is described as follows: Antagonist activity at AR in human LNCAP cells assessed as reduction in DHT-induced transcriptional activation after 24 hrs by luciferase reporter gene assay. It counts as cell-based.

Series [5] can be described thus: Antiproliferative activity against human DU145-TxR cells assessed as reduction in cell growth treated every 2 days for 4 days by hemocytometry. It counts as functional, cell-based.
The subject of series [6] is LNCaP. In words: Antiproliferative activity against human LNCAP cells assessed as reduction in cell growth treated every 2 days for 4 days by hemocytometry. In kind it is functional, cell-based.
The subject of series [7] is Androgen receptor (Homo sapiens), P10275 [UNDEFINED MUTATION]. The series is described as follows: Antagonist activity at AR V7 mutant (unknown origin) expressed in human PC3 cells assessed as reduction in DHT-induced transcriptional activation after 24 hrs by luciferase reporter gene assay. It counts as cell-based. An outline of the steps: as §2
Series [8] deals with PC-3. In words: Cell cycle arrest in human PC3 cells assessed as accumulation at Sub-G1 phase at 2 times IC50 after 24 to 48 hrs by propidium iodide staining based flow cytometry. In kind it is functional.
The nature of series [9]: Antiproliferative activity against human PC3/TxR/CxR cells assessed as reduction in cell growth treated every 2 days for 4 days by hemocytometry. It counts as functional, cell-based.
Series [10] can be described thus: Antiproliferative activity against human PC3-TxR cells assessed as reduction in cell growth treated every 2 days for 4 days by hemocytometry. It counts as functional, cell-based.
In series [11] the test system is A549. In words: Cell cycle arrest in human A549 cells assessed as accumulation at Sub-G1 phase at 3 times IC50 after 24 to 48 hrs by propidium iodide staining based flow cytometry. In kind it is functional.
A further series concerns MCF7. The series is described as follows: Antiproliferative activity against human MCF7 cells assessed as reduction in cell growth after 72 hrs by sulforhodamine B assay. Conditions: MCF7, 72 h.
Series [12] deals with A549. The series is described as follows: Cell cycle arrest in human A549 cells assessed as accumulation at G1 phase at 3 times IC50 after 24 to 48 hrs by propidium iodide staining based flow cytometry. It counts as functional.
The subject of a further series is DU-145. In words: Antiproliferative activity against human DU145 cells assessed as reduction in cell growth treated every 2 days for 4 days by hemocytometry. In kind it is functional, cell-based.
In series [13] the test system is PC-3. In words: Antitumor activity against human PC3 cells xenografted in C.B-17 SCID mouse assessed as tumor growth inhibition at 30 mg/kg, ip administered every 4 days measured during compound dosing. In kind it is functional, organism-based. An outline of the steps:
as §1

Series [14] relates to A549. The series is described as follows: Antiproliferative activity against human A549 cells assessed as reduction in cell growth after 72 hrs by sulforhodamine B assay. Conditions: A549, 72 h.
A short description of series [15]: Antiproliferative activity against human KBVIN cells assessed as reduction in cell growth after 72 hrs by sulforhodamine B assay. In kind it is functional, cell-based.
The species named for series [16] is Homo sapiens. In words: Antiproliferative activity against human LNCaP-SF cells assessed as reduction in cell growth at 10 uM treated every 2 days for 4 days by hemocytometry. It counts as functional, cell-based. An outline of the steps:
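LNCaP-SF castration-resistant subline cultured 4 days with compound at stated concentrations, with or without 0.1 nM DHT; growth assessed by cell counting.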

Series [17] is filed under the species Homo sapiens. The series is described as follows: Induction of microtubule depolymerization in human PC3 cells at 2 times IC50 after 24 hrs by […] microscopic analysis. It counts as cell-based.
The subject of another series is MDA-MB-231. In words: Antiproliferative activity against human MDA-MB-231 cells assessed as reduction in cell growth after 72 hrs by sulforhodamine B assay. It counts as functional, cell-based. Conditions: MDA-MB-231, 72 h.
The nature of series [18]: Antiproliferative activity against human DU145/TxR/CxR cells assessed as reduction in cell growth treated every 2 days for 4 days by hemocytometry. It counts as functional, cell-based. Conditions: DU-145.
Another series concerns KB. The series is described as follows: Antiproliferative activity against human KB cells assessed as reduction in cell growth after 72 hrs by sulforhodamine B assay.

Regarding `O=C(/C=C/c1ccccc1O)c1cc(Cl)ccc1O`, in the series on Mus musculus, the Activity entry is on record as “Non-Toxic”. In addition, the outcome (in the series on LNCaP [1]; in [4]; in the series on PC-3 [8]; with A549 [12]; in the series filed under Homo sapiens [16]; in the series listed under Homo sapiens [17]) was Active. Besides, the pIC50 in the series with PC-3 [2] was 5.82; at Androgen receptor it was over 6.00; in series [5] it was 5.13; in the series with LNCaP [6] it was 5.45; in series [9], 5.39; in [10], over 5.52. Besides, the negative-log IC50 (pIC50) is 5.31 in the series with MCF7; 5.35 in the series with DU-145; 5.04 with A549 [14]; 5.31 in series [15]; 5.29 in the series with MDA-MB-231; 5.27 in series [18]. Further, in the series on KB, the pIC50 is 5.30. Further, in series [3], the inhibition entry is “Active”. For the same compound, the inhibition entry in series [7] was “Dose-dependent effect”. For the same compound, the outcome with A549 [11] was inactive. In addition, the TGI entry with PC-3 [13] is “Active”.
